Experimental data: ChEMBL document CHEMBL3808334, “Synthesis and in vitro evaluation of novel triazine analogues as anticancer agents and their interaction studies with bovine serum albumin” (Eur J Med Chem, 2016)

Columns and labels:
Type in all cases: functional
[1] = Growth inhibition of human SW620 cells assessed as cell growth at 10^-7 M incubated for 48 hrs by sulforhodamine B assay; settings: SW-620, 48 h, read-out: Activity
[2] = Growth inhibition of human Caki1 cells assessed as cell growth at 10^-5 M incubated for 48 hrs by sulforhodamine B assay; settings: CAKI-1, 48 h, read-out: Activity
Outline: (§1)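 Cells seeded at 5,000–40,000/well according to doubling time and preincubated 24 h at 37 °C, 5% CO2. Time-zero plates were TCA-fixed. DMSO concentrate was diluted in medium with 50 µg/ml gentamicin to give five concentrations (10-fold or ½ log steps), then exposed 48 h. Cells were TCA-fixed, stained with 0.4% SRB and read at 515 nm. Percent growth was taken against time-zero and control; GI50, TGI and LC50 derived.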

[3] = test system: SK-MEL-28; experiment: Growth inhibition of human SK-MEL-28 cells assessed as cell growth at 10^-7 M incubated for 48 hrs by sulforhodamine B assay; settings: SK-MEL-28, 48 h, read-out: Activity
[4] = test system: NCI-H522; experiment: Growth inhibition of human NCI-H522 cells assessed as cell growth at 10^-4 M incubated for 48 hrs by sulforhodamine B assay; settings: NCI-H522, 48 h, read-out: Activity
[5] = Growth inhibition of human TK10 cells assessed as cell growth at 10^-4 M incubated for 48 hrs by sulforhodamine B assay; settings: TK-10, 48 h, read-out: Activity
[6] = Growth inhibition of human SF539 cells assessed as cell growth at 10 uM incubated for 48 hrs by sulforhodamine B assay; settings: SF-539, 48 h, read-out: Activity
[7] = Growth inhibition of human SF539 cells assessed as cell growth at 10^-7 M incubated for 48 hrs by sulforhodamine B assay; settings: SF-539, 48 h, read-out: Activity
[8] = Growth inhibition of human COLO205 cells assessed as cell growth at 10^-8 M incubated for 48 hrs by sulforhodamine B assay; settings: COLO 205, 48 h, read-out: Activity; outline: as §1
[9] = Growth inhibition of human HCT15 cells assessed as cell growth at 10 uM incubated for 48 hrs by sulforhodamine B assay; settings: HCT-15, 48 h, read-out: Activity
Outline: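 Primary screen at one dose (10 µM) across 60 human cancer cell lines. Readout was growth percent relative to untreated control and time-zero.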

[10] = test system: MDA-MB-468; experiment: Growth inhibition of human MDA-MB-468 cells assessed as cell growth at 10^-8 M incubated for 48 hrs by sulforhodamine B assay; settings: MDA-MB-468, 48 h, read-out: Activity
[11] = test system: CCRF-CEM; experiment: Growth inhibition of human CCRF-CEM cells assessed as cell growth at 10 uM incubated for 48 hrs by sulforhodamine B assay; settings: read-out: Activity
Outline: (§2)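 One-dose screen at 10 µM final. Cells are plated at 5,000–40,000 per well according to doubling time and preincubated 24 h at 37 °C, 5% CO₂. Compound (DMSO stock diluted in medium with 50 µg/ml gentamicin) is then added for 48 h. Growth percent is read by sulforhodamine B staining, absorbance at 515 nm.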

[12] = Growth inhibition of human melanoma cells incubated for 48 hrs by sulforhodamine B assay; settings: Melanoma cell
[13] = test system: NCI-H322M; experiment: Growth inhibition of human NCI-H322M cells assessed as cell growth at 10^-6 M incubated for 48 hrs by sulforhodamine B assay; settings: read-out: Activity
[14] = test system: MCF7; experiment: Growth inhibition of human MCF7 cells assessed as cell growth at 10 uM incubated for 48 hrs by sulforhodamine B assay; settings: MCF7, 48 h, read-out: Activity
[15] = test system: NCI-H522; experiment: Growth inhibition of human NCI-H522 cells assessed as cell growth at 10^-8 M incubated for 48 hrs by sulforhodamine B assay; settings: NCI-H522, 48 h, read-out: Activity
[16] = test system: NCI-H226; experiment: Growth inhibition of human NCI-H226 cells assessed as cell growth at 10^-6 M incubated for 48 hrs by sulforhodamine B assay; settings: NCI-H226, 48 h, read-out: Activity
[17] = test system: M14; experiment: Growth inhibition of human M14 cells assessed as cell growth at 10^-4 M incubated for 48 hrs by sulforhodamine B assay; settings: M14, 48 h, read-out: Activity
[18] = Growth inhibition of human TK10 cells incubated for 48 hrs by sulforhodamine B assay; settings: TK-10, 48 h
Outline: (§3)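 Cells were plated at 5,000–40,000 per well according to doubling time and preincubated 24 h at 37 °C in 5% CO2; time-zero plates were then TCA-fixed. Five concentrations (10-fold or ½-log dilutions, DMSO stock) were incubated 48 h. Cells were TCA-fixed, stained with 0.4% SRB and read at 515 nm. GI50 was taken where [(Ti−Tz)/(C−Tz)]×100 = 50.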

[19] = test system: NCI-H322M; experiment: Growth inhibition of human NCI-H322M cells assessed as cell growth at 10^-7 M incubated for 48 hrs by sulforhodamine B assay; settings: read-out: Activity
[20] = test system: NCI-H522; experiment: Growth inhibition of human NCI-H522 cells assessed as cell growth at 10^-5 M incubated for 48 hrs by sulforhodamine B assay; settings: NCI-H522, 48 h, read-out: Activity
[21] = test system: T47D; experiment: Growth inhibition of human T47D cells assessed as cell growth at 10^-6 M incubated for 48 hrs by sulforhodamine B assay; settings: read-out: Activity
[22] = Growth inhibition of human SF295 cells incubated for 48 hrs by sulforhodamine B assay; settings: SF-295, 48 h; outline: as §3
[23] = Growth inhibition of human OVCAR5 cells assessed as cell growth at 10^-8 M incubated for 48 hrs by sulforhodamine B assay; settings: OVCAR-5, 48 h, read-out: Activity
[24] = Growth inhibition of human RXF393 cells assessed as cell growth at 10 uM incubated for 48 hrs by sulforhodamine B assay; settings: RXF 393, 48 h, read-out: Activity
[25] = Growth inhibition of human BT549 cells assessed as cell growth at 10 uM incubated for 48 hrs by sulforhodamine B assay; settings: BT-549, 48 h, read-out: Activity; outline: as §2
[26] = test system: NCI-H460; experiment: Growth inhibition of human NCI-H460 cells assessed as cell growth at 10^-4 M incubated for 48 hrs by sulforhodamine B assay; settings: NCI-H460, 48 h, read-out: Activity
[27] = test system: NCI-H322M; experiment: Growth inhibition of human NCI-H322M cells incubated for 48 hrs by sulforhodamine B assay; outline: as §3
[28] = read-out: LC50 (the source's name)
[29] = read-out: pLC50 (the source's name) (converted)

Fc1ccc(-c2nc(Nc3ccc(-c4nc5ccccc5[nH]4)cc3)nc(N3CCOCC3)n2)cc1
growth at 0.1 µM [1]: 100%
growth at 10 µM [2]: -37%
growth at 0.1 µM [3]: 91%
growth at 100 µM [4]: -31%
growth at 100 µM [5]: -27%
growth at 10 µM [6]: 0.31%
growth at 0.1 µM [7]: 92%
growth at 0.01 µM [8]: 100%
growth at 10 µM [9]: -62.2%
growth at 0.01 µM [10]: 97%
growth at 10 µM [11]: -1.84%
GI50 [12]: 1.91 µM
TGI [12]: 4.04 µM
CC50 [12, 28]: 7.43 µM
growth at 1 µM [13]: 93%
growth at 10 µM [14]: -44.3%
growth at 0.01 µM [15]: 96%
growth at 1 µM [16]: 113%
growth at 100 µM [17]: -80%
GI50 ([18]; read-out: GI50): 2.91 µM
CC50 [18, 28]: > 100 µM
TGI ([18]; read-out: TGI): 8.54 µM
GI50 ([18]; read-out: pGI50 (converted)): 2.88 µM
CC50 [18, 29]: > 100 µM
TGI ([18]; read-out: pTGI (converted)): 8.51 µM
growth at 0.1 µM [19]: 102%
growth at 10 µM [20]: -30%
growth at 1 µM [21]: 88%
GI50 ([22]; read-out: GI50): 1.59 µM
CC50 [22, 28]: > 100 µM
TGI ([22]; read-out: TGI): 4.7 µM
GI50 ([22]; read-out: pGI50 (converted)): 1.58 µM
CC50 [22, 29]: > 100 µM
TGI ([22]; read-out: pTGI (converted)): 4.68 µM
growth at 0.01 µM [23]: 93%
growth at 10 µM [24]: -67.5%
growth at 10 µM [25]: 5.16%
growth at 100 µM [26]: -39%
GI50 ([27]; read-out: GI50): 3.62 µM
CC50 [27, 28]: > 100 µM
TGI ([27]; read-out: TGI): > 100 µM
GI50 ([27]; read-out: pGI50 (converted)): 3.63 µM
CC50 [27, 29]: > 100 µM
TGI ([27]; read-out: pTGI (converted)): > 100 µM
